# Screening data deposited in PubChem BioAssay by several laboratories.
# Shown are actives, neighbours in structure and some others; about 1% of the full set was active somewhere.
# DNA FID counter = fluorescent intercalator displacement, NS3 helicase counter-screen; DNA fluorescent intercalator displacement, fluorescence; inhibition, % at 7.9 µM; hit rate 0.17% among 290,000; in the data active = inhibition above about 37%;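 note: 0% = vehicle and 100% = reference compound; higher means more ethidium bromide displaced from hairpin DNA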
# IMP-1 inh-1 = blocks Pseudomonas aeruginosa IMP-1 metallo-beta-lactamase. hit rate 0.45% among 290,000. inhibition, % at 5.6 µM. AID 1556. purified IMP-1, nitrocefin hydrolysis, epi-absorbance fluorescence;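 active = inhibition above the mean plus 3 SD of all compounds in the same screening run, cut at about 4.5% in these data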;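 note: 0% = IMP-1 with DMSO and 100% = DMSO wells lacking enzyme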
#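 Test system: recombinant IMP-1 enzyme, purified / Medium: HEPES buffer pH 7.1 with ZnSO4 and Brij 35 / Doses: single dose, 5.6 µM / Times: 25 °C, 15 min preincubation, 25 min reaction / Detection: Epi-absorbance via hydrolysed-nitrocefin quenching of white-plate fluorescence, 480/530 nm, EDTA stop / Evaluation: percent inhibition from optical density relative to buffer-blank wells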
# VIM-2 inh = blocks Pseudomonas aeruginosa VIM-2 metallo-beta-lactamase. purified VIM-2, nitrocefin hydrolysis, epi-absorbance fluorescence. hit rate 0.89% among 290,000. inhibition, % at 5.6 µM. AID 1527;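 active = inhibition above the mean of all tested compounds plus 3 SD, cutoff set per screening run, cut at about 7.5% in these data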;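 note: red hydrolysis product quenches plate fluorescence so inhibitors raise well fluorescence; 0% = enzyme with DMSO and 100% = DMSO without enzyme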
# RAD54 branch = RAD54 (human) branch migration inhibition; Q92698; RAD54 Holliday junction branch migration, FAM/BHQ fluorescence; inhibition, % at 10.4 µM; hit rate 0.14% among 360,000; AID 602329;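 active = mean normalized replicate activity at least 40 and at least half of replicates scoring 40 or more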;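 note: 0% = median of neutral control wells and 100% = median of positive control wells; inhibitors cause a drop in the FAM fluorescence signal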
# Target sequence (Q92698 whole entry, looked up): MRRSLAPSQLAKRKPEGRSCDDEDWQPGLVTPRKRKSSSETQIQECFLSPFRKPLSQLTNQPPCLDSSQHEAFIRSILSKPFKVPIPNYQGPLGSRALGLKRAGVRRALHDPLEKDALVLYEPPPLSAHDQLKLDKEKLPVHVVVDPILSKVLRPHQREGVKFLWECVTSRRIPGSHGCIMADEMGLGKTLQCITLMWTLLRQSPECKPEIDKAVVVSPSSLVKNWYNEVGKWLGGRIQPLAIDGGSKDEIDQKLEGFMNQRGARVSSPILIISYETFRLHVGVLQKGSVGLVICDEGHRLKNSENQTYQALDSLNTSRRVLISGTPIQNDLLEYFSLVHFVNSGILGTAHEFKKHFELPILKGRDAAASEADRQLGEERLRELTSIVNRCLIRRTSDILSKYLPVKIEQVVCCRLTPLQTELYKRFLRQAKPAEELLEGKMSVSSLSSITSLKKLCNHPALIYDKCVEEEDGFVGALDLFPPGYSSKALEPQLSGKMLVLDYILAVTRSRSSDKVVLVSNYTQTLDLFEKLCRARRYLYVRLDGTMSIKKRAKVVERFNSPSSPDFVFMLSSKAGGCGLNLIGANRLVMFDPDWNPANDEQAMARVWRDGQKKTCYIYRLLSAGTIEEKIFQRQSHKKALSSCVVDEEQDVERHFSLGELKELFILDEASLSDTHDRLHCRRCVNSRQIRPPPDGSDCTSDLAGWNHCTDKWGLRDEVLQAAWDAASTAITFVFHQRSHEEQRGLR
# PvdQ acylase = P. aeruginosa PvdQ acylase inhibition | purified PvdQ acylase, fluorescence plate reader | inhibition, % at 10 µM | hit rate 0.063% among 340,000; in the data active = inhibition above about 30%, passing the limit was not always enough;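 note: 0% = vehicle neutral wells and 100% = reference inhibitor wells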
# IMP-1 inh-2 = selectivity counter-screen for VIM-2 inhibitors: IMP-1 metallo-beta-lactamase inhibitors | shares compounds with VIM-2 inh | purified IMP-1, nitrocefin hydrolysis, epi-absorbance fluorescence | inhibition, % at 5.6 µM | 1,300 tested, under 10 active; call rule not given here;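 note: 0% = enzyme with vehicle and 100% = vehicle without enzyme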
# VIM-2 FRET ctr = counter-screen for VIM-2 inhibitors: epi-absorbance artifacts via FRET | shares compounds with VIM-2 inh | AID 1857 | purified VIM-2, CCF2 FRET substrate hydrolysis | inhibition, % at 5.6 µM | hit rate 23% among 1,300;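 active = inhibition above the mean of all tested compounds plus 3 SD, cut at about 19% in these data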;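 note: 0% = VIM-2 plus DMSO and 100% = no enzyme wells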
# TEM-1 inh = blocks E. coli TEM-1 beta-lactamase in VIM-2 selectivity screen; shares compounds with VIM-2 inh; inhibition, % at 5.6 µM; AID 1866; Purified TEM-1, nitrocefin hydrolysis, epi-absorbance fluorescence; hit rate 3% among 1,300;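 active = inhibition above that campaign's mean inhibition plus 3 SD, cut at about 0.46% in these data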;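 note: 0% = TEM-1 with DMSO and 100% = TEM-1 with 100 µM potassium clavulanate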
# VIM-2 inh conf = confirmation of P. aeruginosa VIM-2 metallo-beta-lactamase inhibitors; purified VIM-2, nitrocefin hydrolysis, epi-absorbance; hit rate 96% among 1,300; shares compounds with VIM-2 inh; AID 2187; inhibition, % at 5.6 µM;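 active = inhibition of the VIM-2 beta-lactamase enzyme above about 11% from the earlier first-round screen, limit read from the data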;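 note: 0% = VIM-2 with DMSO and 100% = buffer wells without enzyme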
# An asterisk follows results filed as active; nt = not tested or not shown.
SMILES,DNA FID counter,IMP-1 inh-1,VIM-2 inh,RAD54 branch,PvdQ acylase,IMP-1 inh-2,VIM-2 FRET ctr,TEM-1 inh,VIM-2 inh conf
CCOC(=O)Nc1ccc(Oc2ccccc2)cc1,-6,-3,-3,2,-1,nt,nt,nt,nt
COc1ccccc1-c1cn(CC[C@@H]2CC[C@@H](NS(=O)(=O)c3ccccc3C)[C@H](CO)O2)nn1,nt,nt,nt,-3,nt,nt,nt,nt,nt
CCOC(=O)C(C)Sc1nc(-c2ccccn2)ncc1OC (stereo not given),-14,-4,35*,nt,-17,-3,-20,-6,43*
CN1C(=O)c2cccc3c(Cl)ccc(c23)C1=O,5,0,0,15,-13,nt,nt,nt,nt
C[C@H](CO)N1C[C@H](C)[C@H](CN(C)CC2CC2)Oc2cc(-c3ccc(C#N)cc3)ccc2S1(=O)=O,nt,nt,nt,-9,nt,nt,nt,nt,nt
Cc1cc(Nc2ccc(C)c(C)c2)n2nc(C)nc2n1,-10,-2,16*,14,-9,-3,1,-6,34*
O=C(c1ccncc1)N1C[C@H]2[C@@H](c3ccccc31)[C@@H](CO)N2C(=O)c1ccccn1,nt,nt,nt,0,nt,nt,nt,nt,nt
C[C@@H]1CN([C@H](C)CO)C(=O)c2cc(C#C[C@@H](C)O)cnc2O[C@H]1CN(C)C(=O)CN1CCOCC1,nt,nt,nt,2,nt,nt,nt,nt,nt
CCCNS(=O)(=O)c1cc(Cl)ccc1OC,-2,-3,0,nt,-2,nt,nt,nt,nt
Cc1ccc(-n2nc3c(N4CCC(C(=O)NCCc5ccco5)CC4)nnc(C)c3c2C)cc1,5,0,4,6,0,nt,nt,nt,nt
CN1CCc2c(sc(NC(=O)c3cc(Cl)sc3Cl)c2C(N)=O)C1,13,1,14*,38,nt,-1,6,-4,21*
Cc1c(OCC(=O)N2CCC(C(N)=O)CC2)ccc2c3c(c(=O)oc12)CCC3,-20,-4,23*,6,-11,-2,2,-19,43*
COc1cnc(-c2ccccn2)nc1Oc1cccc(Cl)c1,-13,-4,17*,-6,1,-4,-31,-4,36*
CC1=C(C)C(=O)N(c2ccc(C(=O)O)cc2)C1=O,1,-2,0,5,-21,nt,nt,nt,nt
CC(C)c1[nH]nc2c1C1(CCN(Cc3ccccc3)CC1)C(C#N)=C(N)O2,-4,-3,3,nt,-12,nt,nt,nt,nt
COc1cnc(-c2ccccn2)nc1Oc1c(C)cccc1C,-14,-3,3,nt,-8,nt,nt,nt,nt
COc1ccc2c(c1)oc(=O)c1ccccc12,-6,0,8.3*,-6,-5,-3,0,-6,15*
Cc1ccc(S(=O)(=O)N[C@H]2CC[C@@H](CC(=O)N3CCc4ccccc4C3)O[C@@H]2CO)cc1,nt,nt,nt,-5,nt,nt,nt,nt,nt
COc1ccccc1NC(=O)CSc1nc2c(sc3ccccc32)c(=O)n1CCN(C)C,1,-1,3,-1,-21,nt,nt,nt,nt
O=C1N=C(c2ccccc2)C(c2ccccc2)N1 (stereo not given),4,-3,15*,-7,-16,-2,-5,-6,51*
C[C@@H]1CN([C@@H](C)CO)C(=O)c2cc(NC(=O)NC3CCCCC3)ccc2O[C@H]1CN(C)Cc1ccc(Cl)c(Cl)c1,nt,nt,nt,-5,nt,nt,nt,nt,nt
Cc1ccc2[nH]c3c(NCCN4CCOCC4)ncnc3c2c1,23,1,4,14,-3,nt,nt,nt,nt
Cc1cccc(-c2cc3nc(C)cc(NCCCn4ccnc4)n3n2)c1,24,-1,48*,12,-17,-1,-15,-6,60*
Cc1c(OCC(=O)Nc2cccnc2)ccc2c3c(c(=O)oc12)CCC3,-28,-2,24*,-5,-8,-4,-1,-16,35*
COc1cc(OC)c(Nc2cc(C)nc3nc(C)nn23)cc1Cl,-22,-4,35*,-1,-16,-4,1,-8,44*
O=C1OC(c2ccccc2)=N/C1=C\C=C\c1ccccc1[N+](=O)[O-],-15,3,16*,nt,4,-2,30*,-2,9.9*
CCCc1cc(NCCCn2ccnc2)n2nc(C)c(-c3ccccc3)c2n1,7,-3,26*,nt,-8,-3,-30,-5,47*
